Compound activity: PubChem BioAssay, Johns Hopkins Ion Channel Center
An excerpt weighted towards active compounds, which were near 3.5% of everything screened.
RGS4 block = inhibitors of human RGS4; P49798; HEK293 M3R/RGS4 inducible, Fluo-4 calcium flux; active compounds read high; triggered by carbachol at its EC20; B-score at 10 µM; actives 0.45% (n = 310,000);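 active = B-score, a plate-corrected calcium signal, over three deviations above library mean, with baseline fluorescence within five deviations of library mean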;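 also: RGS4 expression induced by doxycycline in cells with stable M3 receptor; B-score is computed from the integrated fluorescence ratio over baseline after carbachol; higher B-score means a larger calcium signal and so more RGS4 inhibition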
Target sequence (P49798 whole entry, looked up): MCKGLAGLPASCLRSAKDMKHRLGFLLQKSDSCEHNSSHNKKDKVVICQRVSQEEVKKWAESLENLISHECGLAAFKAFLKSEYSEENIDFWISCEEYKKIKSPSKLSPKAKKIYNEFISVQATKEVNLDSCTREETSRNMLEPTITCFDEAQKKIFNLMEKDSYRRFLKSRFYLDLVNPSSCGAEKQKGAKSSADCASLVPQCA
MrgX1 antagonist = blocks BAM8-22 activation of human MrgX1 receptor. Q96LB2. MRGX1-HEK293 calcium flux, Fluo-4, BAM8-22 antagonism; active compounds read low. B-score at 10 µM. actives 1.3% (n = 310,000);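 active = calcium-response B-score plate-corrected more than 3 library SD below zero, starting fluorescence within 5 deviations, no agonist response on first addition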;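 also: peak minus trough fluorescence over baseline after final BAM8-22 challenge near maximal dose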
Target sequence (Q96LB2 whole entry, looked up): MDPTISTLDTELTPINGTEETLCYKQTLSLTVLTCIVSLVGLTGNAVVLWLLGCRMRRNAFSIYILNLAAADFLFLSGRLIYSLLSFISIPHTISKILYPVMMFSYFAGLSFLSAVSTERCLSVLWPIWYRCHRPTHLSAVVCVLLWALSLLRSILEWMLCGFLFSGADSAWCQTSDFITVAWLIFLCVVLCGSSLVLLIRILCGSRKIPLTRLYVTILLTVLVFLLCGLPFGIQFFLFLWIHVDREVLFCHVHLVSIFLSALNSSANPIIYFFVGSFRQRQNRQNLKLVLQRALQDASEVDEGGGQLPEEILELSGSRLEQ
MrgX1 agonist = human MrgX1 receptor agonism, primary screen | actives 0.44% (n = 310,000) | AID 588627 | B-score at 10 µM | MrgX1-HEK293 cells, Fluo-4 calcium fluorescence, agonist mode; active compounds read high;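 active = calcium response B-score plate-corrected fluorescence ratio at least 3 library SD, with starting fluorescence B-score inside 5 SD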
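System: HEK293 cells stably expressing human MrgX1 receptor; Dosing: test compound in the initial addition of three; Schedule: overnight plating, then 30 min 37 °C plus 30 min room-temperature dye loading; Detection: kinetic calcium dye fluorescence, Fluo-4 NW; Controls: per-plate positive and negative controls for Z′ factor.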
RGS4 pot = potentiators or activators of RGS4 | HEK293 M3R/inducible RGS4, carbachol calcium flux Fluo4; active compounds read low | B-score at 10 µM | actives 0.92% (n = 310,000);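 active = B-score of the integrated calcium signal more than 4 SD below the library mean, with starting fluorescence not abnormally high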;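 also: negative B-score means reduced calcium response which marks RGS4 activation or potentiation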
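test system = M3R-expressing HEK293 line, RGS4 induced by doxycycline | probe or stimulus = carbachol at ECmax as muscarinic agonist stimulus | timing = dye loading 30 min 37 °C, buffer rest 30 min RT | signal = calcium dye Fluo4 fluorescence | evaluation = B score from integrated fluorescence ratio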
MrgX1 allo act = human MrgX1 positive allosteric modulation, primary screen; MrgX1-HEK293, Fluo-4 calcium flux, FDSS; active compounds read high; B-score at 10 µM; actives 0.63% (n = 310,000);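 active = plate-corrected calcium response at least 3 library SD above typical, normal starting fluorescence, not activating the receptor alone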;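 also: compound read alongside a low EC10 to EC30 dose of BAM8-22 agonist; peak minus trough fluorescence over baseline measured at the second addition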
* = called active by the depositor; i = inactive; . = no result shown.

SMILES	RGS4 block	MrgX1 antagonist	MrgX1 agonist	RGS4 pot	MrgX1 allo act
C=CCn1c(SCC(=O)c2ccc(Br)cc2)nnc1C(CC(C)C)NC(=O)c1cccs1 (stereo unspecified)	i	-6.1*	i	i	i
O=C1C2CC=CCC2C(=O)N1c1ccc(NCCc2ccc(Cl)cc2)c([N+](=O)[O-])c1 (stereo unspecified)	i	i	i	i	i
O=C(Nc1ccc(N2CCOCC2)cc1)c1ccc2nc(-c3ccco3)c(-c3ccco3)nc2c1	i	i	i	i	i
O=S(=O)(Nc1nc2ccccc2s1)c1cc(F)ccc1F	i	i	i	i	i
CC1=NN(C(N)=S)C(=O)C1N=Nc1cccc(Cl)c1C (stereo unspecified)	i	i	i	i	8.6*
N#CCCN(C(=O)COC(=O)c1ccc(CNS(=O)(=O)c2ccc(F)c(Cl)c2)cc1)c1ccc(F)cc1	i	i	i	-8.8*	i
Brc1ccc(/C=N/Nc2ccc3ccccc3n2)cc1	i	i	i	i	i
CC1(C)CC(=O)C([N+](=O)[O-])=C(NCCCC(=O)O)C1	i	-5.4*	i	i	i
CCOC(=O)c1c(CN2CCN(C)CC2)n(C)c2cc(Br)c(OC)cc12	i	i	i	i	i
C=CCN=c1scc(-c2ccccc2)n1/N=C/c1ccccn1	i	i	i	i	14*
CN1CCN(CCC(=O)N2c3ccccc3Sc3ccc(Cl)cc32)CC1	i	i	i	i	i
C/C(=N\OCC(=O)Nc1ccccc1C(=O)O)c1cccs1	i	i	i	i	i
CCC(CC)C1=NN2C(=N)/C(=C\c3cc(C)n(-c4cccc(C)c4)c3C)C(=O)N=C2S1	i	i	i	-7.6*	i
CCc1nc(Nc2ccccc2F)c2oc3ccccc3c2n1	i	i	i	i	8.4*
COc1ccc(F)cc1Cn1nc(C(=O)O)c2ccccc2c1=O	i	i	i	i	i
O=C(Nc1nccs1)C1CC(=O)N(c2ccc(F)cc2)C1 (stereo unspecified)	i	i	i	i	i
CN1/C(=C/C2CC(=O)N(c3cccc4ccccc34)C2=O)C(C)(C)c2ccccc21 (stereo unspecified)	i	i	i	i	i
CC(C)(C)c1ccc(C(=O)N2CCC(NC(=O)c3ccccc3)CC2)cc1	i	i	i	i	i
O=C1C(Cl)=C(NC(=O)c2ccccc2)C(=O)C(Cl)=C1NC(=O)c1ccccc1	7.3*	i	i	i	i
FC(F)(F)Oc1ccc(NC(=S)NCCCN2CCOCC2)cc1	i	i	i	i	i
CC(=O)c1cccc(Oc2cc(NN3CCCCC3)c([N+](=O)[O-])cc2[N+](=O)[O-])c1	i	i	i	-7.3*	i
Cc1ccccc1CN1C(=O)CS/C1=N/N=C/c1ccco1	i	i	i	i	7.2*
O=C(COC(=O)c1cncc(Br)c1)NC1CCCC1	i	i	i	i	i
O=CN/N=C/c1c(O)ccc2ccccc12	i	-5*	i	i	i
Cc1ccc(C(=O)N2CC(C)OC(C)C2)cc1[N+](=O)[O-] (stereo unspecified)	i	-5*	i	i	i
SMILES	RGS4 block	MrgX1 antagonist	MrgX1 agonist	RGS4 pot	MrgX1 allo act
COc1ccc2sc(N(CCCN(C)C)C(=O)c3ccc(S(=O)(=O)N4CCCC4)cc3)nc2c1	i	i	i	-7.2*	i
O=C(/C=C\Nc1cccc(F)c1)c1ccc2c(c1)OCO2	i	-4.7*	i	i	i
CCC1=NN2C(=N)/C(=C/c3cc(C)n(Cc4ccccc4)c3C)C(=O)N=C2S1	i	i	i	i	i
COc1ccc(OCC(=O)N/N=C/c2ccc(OC)c(OC)c2C(=O)O)cc1	i	i	i	i	i
CC1CCC(C(C)C)C(OP(=O)(c2ccccc2)C(O)c2ccncc2)C1 (stereo unspecified)	i	i	i	i	i
O=C(Nc1cccc([N+](=O)[O-])c1)c1cc2ccccc2cc1O	i	-4.8*	i	i	i
CN1CCN(CCC(=O)N2c3ccccc3Sc3ccc(C(F)(F)F)cc32)CC1	i	-8.2*	i	i	i
COc1cc(/C=C2\SC(=N)N(c3ccc(F)cc3)C2=O)ccc1O	i	-4.9*	i	i	i
COc1cccc(C(=O)Nc2ccc(NC(C)=O)cc2)c1	i	i	i	i	i
COc1ccc(C(O)(CCc2ccccc2)CCN2CCCCC2)cc1 (stereo unspecified)	i	i	i	-8.9*	i
Nc1nc2ccccc2n1CCOc1ccc(Br)cc1	i	i	i	i	i
CCCNC(=O)c1ccc2c(c1)nc(C)n2-c1cccc(Cl)c1	i	i	i	-7.5*	i
COc1ccc(/C=N/OCC(=O)OCC(=O)N(C)c2ccccc2)cc1	i	i	i	i	i
O=C(NCCS(=O)(=O)NCc1cccnc1)c1ccccc1	i	i	i	i	i
COc1ccc(-n2nc3c(N4CCC(C(=O)N5CCC(C)CC5)CC4)nnc(C)c3c2C)cc1	i	i	i	-7*	i
O=c1c2ccccc2c(/C=N/c2nnc(Cc3ccccc3)s2)c(O)n1-c1ccc(Cl)cn1	i	i	i	i	16*
CC1S/C(=N/N=C/c2ccco2)N(Cc2ccccc2)C1=O (stereo unspecified)	i	i	i	i	8*
COc1cc(OC)c(C(=O)Nc2ccc(C(=O)c3ccccc3)cc2)cc1OC	i	i	i	-7.2*	i
CC(C)c1ccc(/C=C/C(=O)NCc2ccc(S(N)(=O)=O)cc2)cc1	i	-6.8*	i	i	i
O=C(C1CC1)N1CCc2sccc2C1c1ccc(Cl)cc1 (stereo unspecified)	i	i	i	i	i
CNC(=O)C1CC(=O)N(CCc2ccc(OC)cc2)C(=Nc2ccc(OC)cc2)S1 (stereo unspecified)	i	i	i	i	i
